From ChEMBL document CHEMBL1147108, “Comparison of disk diffusion and agar dilution methods for erythromycin and ciprofloxacin susceptibility testing of Campylobacter jejuni subsp. jejuni” (2007) come the findings set out here.

What all share (type): functional
The test system of test [1] is Campylobacter jejuni. Kind of test: Antibacterial activity against susceptible Campylobacter jejuni isolates by agar dilution test. In short, it runs like this:
(§1)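 Agar dilution MICs of clinical C. jejuni isolates, run at 37°C following CLSI recommendations; C. jejuni ATCC 33560 served as control strain.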
(In agar dilution, organisms are placed on agar that contains the substance at set levels.)

Test [2] relates to Campylobacter jejuni. Kind of test: Antibacterial activity against erythromycin-resistant Campylobacter jejuni isolates by disk diffusion test. In short, it runs like this:
(§2)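 Isolate suspensions were made in Mueller-Hinton broth to 0.5 McFarland and spread on Mueller-Hinton agar with 5% sheep blood. Disks used were erythromycin 15 μg and ciprofloxacin 5 μg. Plates were held at 37°C for 48 h, and inhibition zone diameters were measured with slipping calipers; 6 mm means no zone.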
Background: In agar diffusion tests the substance spreads into inoculated agar from a disc or well.

Test [3] deals with Campylobacter jejuni. Nature of the test: Antibacterial activity against susceptible Campylobacter jejuni isolates by disk diffusion test. To be noted: for MIC: Campylobacter jejuni. In short, it runs like this:
as §2

Test [4] deals with Campylobacter jejuni. Kind of test: Antibacterial activity against erythromycin-resistant Campylobacter jejuni isolates by agar dilution test. In short, it runs like this:
as §1

The subject of test [5] is Campylobacter jejuni. Nature of the test: Antimicrobial activity against ciprofloxacin-resistant Campylobacter jejuni isolate by agar dilution test. In short, it runs like this: as §1
The test system of test [6] is Campylobacter jejuni. Kind of test: Antimicrobial activity against ciprofloxacin-resistant Campylobacter jejuni isolates by disk diffusion test. In short, it runs like this: as §2

Converted amounts (≈) assume the structure as drawn.

In general, MIC refers to the least concentration at which growth counts as inhibited. A high value points to weaker potency.

On to `CC[C@H]1OC(=O)[C@H](C)[C@@H](O[C@H]2C[C@@](C)(OC)[C@@H](O)[C@H](C)O2)[C@H](C)[C@@H](O[C@@H]2O[C@H](C)C[C@H](N(C)C)[C@H]2O)[C@](C)(O)C[C@@H](C)C(=O)[C@H](C)[C@@H](O)[C@]1(C)O` [ERYTHROMYCIN], for which the MIC with Campylobacter jejuni [1] was 0.06 µg/mL (≈ 0.0818 µM); against Campylobacter jejuni [2] (Campylobacter jejuni), at least 256 µg/mL; with Campylobacter jejuni [3], 0.06 µg/mL (≈ 0.0818 µM); with Campylobacter jejuni [4], at least 256 µg/mL. Also, the figures for the “inhibition zone (IZ)” value in the test on Campylobacter jejuni [2] and in the test with Campylobacter jejuni [3] were 6 mm and 17.5 mm, respectively.
As for `O=C(O)c1cn(C2CC2)c2cc(N3CCNCC3)c(F)cc2c1=O` [CIPROFLOXACIN], the MIC with Campylobacter jejuni [1] was 0.06 µg/mL (≈ 0.181 µM); in the test on Campylobacter jejuni [3], 0.06 µg/mL (≈ 0.181 µM); against Campylobacter jejuni [5] it was 4 µg/mL (≈ 12.1 µM); against Campylobacter jejuni [6] (Campylobacter jejuni) it was 4 µg/mL (≈ 12.1 µM). In addition, the “inhibition zone (IZ)” value with Campylobacter jejuni [3] was determined as 21 mm; in the test with Campylobacter jejuni [6], 6 mm.
